Shown are actives, neighbours in structure and some others; about 2.2% of the full set was active somewhere.
Cneo AK release = Cryptococcus neoformans lysis via adenylate kinase release. lysis activity, % at 15 µM. 0.2% of 360,000 active. C. neoformans lysis, adenylate kinase release luminescence, 4 h; normalised: neutral wells 0, clomiphene wells 100;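 active means mean lysis activity across replicates of at least 80%, whatever share of replicates individually reach that level; inactive means mean lysis activity below 80%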
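Material: C. neoformans cells; Schedule: 4 h static compound exposure, 37 °C, read 1 h post-reagent; Measured by: adenylate kinase release luminescence; Read-out: signal increase indicating cell lysis; Controls: Clomiphene as positive lysis control.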
rRNA inh HTS = inhibitors of bacterial rRNA selective over humanized ribosomes; AID 720706; GFP signal change (wild-type ribosome), % (no concentration beside the values); 1.6% of 350,000 active; E. coli WT GFP vs humanized-ribosome RFP mutants, fluorescence, 24 h; stronger effect = lower value; DMSO median 0, no signal -100;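 active means significant combined selectivity score with lowered wild-type GFP, culture density cut under 30%, mutant RFP and density less affected; inactive means any of these conditions unmet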
CR mimetic SO = caloric restriction mimetics inhibiting age-related superoxide in yeast; S. cerevisiae aged cells, superoxide DHE fluorescence; stronger effect = lower value; superoxide response (% of plate mean), % at 10 µM; AID 2690; 0.18% of 330,000 active;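 active means superoxide response under a set limit, about three screen SD below normal, cut at about 65% in these data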;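 further: yeast aged for seven days with compound at 30 °C before DHE staining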
Mot1-301 SUMO = SUMOylation pathway inhibition by Mot1-301 growth rescue; S. cerevisiae Mot1-301 growth rescue, ATP luminescence, 38.5C; percent above DMSO median, 100 means doubled; growth rescue, % at 18.8 µM; 1% of 320,000 active;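 active means every valid replicate shows activation above 250% relative to neutral control wells; inactive means the rest, any valid replicate at or below 250%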
PglD inh = blocks C. jejuni PglD acetyltransferase activity. purified PglD enzyme, DTNB colorimetric CoA detection. inhibition, % at 12.5 µM. 0.098% of 360,000 active; in the data active means inhibition above about 16%, passing the limit was not always enough
Yeast Mot1 SUMO = yeast SUMO pathway inhibition in dose response | shares compounds with Mot1-301 SUMO | S. cerevisiae Mot1-301 galactose growth, ATP luminescence, 24 h; -100 = growth of slx-deleted rescue strain | growth activity, percent, % at 42 µM | 2,300 tested, under 10 active | AID 493004;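 active means Signal drops as the depositor expects, and the fitted half-maximal dose is no more than ten times the top valid tested dose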;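 further: more negative values mean stronger growth rescue toward the control strain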
A number is an active result; i = inactive; nt = no result shown; + = active, no number.

SMILES | Cneo AK release | rRNA inh HTS | CR mimetic SO | Mot1-301 SUMO | PglD inh | Yeast Mot1 SUMO
Cc1noc(C)c1S(=O)(=O)N(C)C[C@@H]1Oc2ccc(NC(=O)Cc3ccccc3)cc2CC(=O)N([C@@H](C)CO)C[C@@H]1C | i | i | nt | nt | i | nt
COc1ccc(/C(CC2(O)C(=O)Nc3ccccc32)=N\O)cc1 (stereo not given) | i | nt | i | i | i | nt
COc1ccc2c3c(n(C)c2c1)[C@@H](CO)N(Cc1ccccc1Cl)CC31CN(C(C)=O)C1 | nt | i | nt | nt | nt | nt
O=C(CCNC(=O)c1ccccc1)Nc1cccnc1 | i | i | i | 455 | nt | i
Cc1ccc(NC(=O)CC2SC(=NCC3CCCO3)NC2=O)cc1Cl (stereo not given) | nt | nt | i | nt | nt | nt
CC(C)c1cc(N2CCOCC2)n2ncc(-c3ccccc3)c2n1 | i | i | i | 489 | i | i
COc1ccc(CCN2CC(C(=O)N(C)CC(=O)Nc3cccc(F)c3)CC2=O)cc1OC (stereo not given) | i | i | i | 451 | i | i
C[C@H]1CN([C@@H](C)CO)C(=O)Cc2cc(NC(=O)C3CC3)ccc2O[C@H]1CN(C)S(=O)(=O)c1ccc(F)cc1 | i | i | nt | nt | i | nt
CCOc1ccc(-c2nc3n(c(=O)c2C#N)CCS3)cc1 | nt | i | i | 439 | nt | i
CCCN1CCN(C(=O)c2ccc3nc(CC)c(CC)nc3c2)CC1 | i | i | i | i | i | nt
CC(C)CN(C(=O)CCC(=O)OCC(=O)c1ccc(F)c(F)c1)c1c(N)n(CC(C)C)c(=O)[nH]c1=O | i | i | i | i | i | nt
O=C(Nc1ccc2c(c1)OCO2)N[C@H]1C=C[C@@H](CC(=O)N2CCN(c3ccccc3)CC2)O[C@@H]1CO | i | i | nt | nt | i | nt
C[C@H](CO)N1C[C@H](C)[C@H](CN(C)S(C)(=O)=O)Oc2cc(C3=CCCC3)ccc2S1(=O)=O | nt | i | nt | nt | nt | nt
Cc1ccc(N/N=C2/CCCNC2=O)cc1 | i | nt | i | 528 | i | i
CSc1cccc(NC(=S)N2CCCN(Cc3ccccc3F)C2)c1 | nt | i | i | 496 | nt | i
COC(=O)c1ccc(C2C(Oc3ccccc3)C(=O)N2CCc2ccc(F)cc2)cc1 (stereo not given) | i | i | i | i | i | nt
CCOc1ccc(-c2nnc(SCC(=O)N3CCCC3)o2)cc1 | i | i | i | 713 | i | i
C[C@H]1CN([C@@H](C)CO)C(=O)c2cccc(NS(=O)(=O)c3ccc(Cl)cc3)c2O[C@@H]1CN(C)C(=O)Nc1ccc2c(c1)OCO2 | i | i | nt | nt | i | nt
O=C(CCc1ccccc1)NNC(=S)Nc1ccc(F)cc1 | i | i | i | 377 | i | i
C[C@H](CO)N1C[C@H](C)[C@@H](CN(C)Cc2ccncc2)Oc2c(NC(=O)Cn3cnnn3)cccc2C1=O | nt | i | nt | nt | nt | nt
CCOC(=O)CNS(=O)(=O)Cc1ccccc1 | i | i | i | i | i | nt
Cc1ccc2nc(SCC(=O)Nc3ccccc3N3CCOCC3)c(C#N)cc2c1 | i | nt | i | i | i | nt
O=C(CNC(=O)c1cc2c(n(-c3ccccc3)c1=O)CCCC2=O)c1ccccc1 | i | i | i | i | i | nt
NC(=O)CN1CCOCCN(CC(N)=O)CCOCC1 | nt | nt | i | 410 | nt | i
Cc1ccccc1S(=O)(=O)N1CCCCN2[C@H](CO)[C@@H](c3ccc(-c4ccccc4)cc3)[C@H]2C1 | i | nt | nt | nt | i | nt
SMILES | Cneo AK release | rRNA inh HTS | CR mimetic SO | Mot1-301 SUMO | PglD inh | Yeast Mot1 SUMO
CCOc1ccc(NC(=O)C2CC(=O)N(C)C(=Nc3ccc4c(c3)OCO4)S2)cc1 (stereo not given) | i | i | i | i | i | nt
C[C@@H]1CN([C@H](C)CO)C(=O)c2cccc(NC(=O)C3CCOCC3)c2O[C@@H]1CN(C)Cc1ccc(C(=O)O)cc1 | i | i | nt | nt | i | nt
C/C(CC(=O)Nc1cccnc1)=N\NC(=O)C(C)Oc1ccc(Cl)cc1Cl (stereo not given) | nt | i | i | 671 | nt | i
CC(C)N=C(Nc1cccnc1)c1ccccc1 | i | i | i | i | i | nt
O=C(NC1CCCC1)[C@H]1[C@H](CO)[C@H]2Cn3c(ccc(C4=CCCC4)c3=O)[C@@H]1N2C(=O)c1ccccc1 | i | i | nt | nt | i | nt
CCCN1[C@H](C(=O)OC)[C@@H](CO)[C@@H]2Cn3c(ccc(-c4cccnc4)c3=O)[C@@H]21 | nt | i | nt | nt | nt | nt
CCCCC(O)(c1ccc(F)cc1)C(CN1CCOCC1)c1ccc(Cl)cc1 (stereo not given) | i | i | i | 537 | i | i
COc1ccc(C(C#N)=C2C=CC(=NO)C(C)=C2Cl)cc1 | nt | i | nt | nt | nt | nt
CCN(CC)CCCN1C(=O)C(=O)/C(=C(/O)c2ccccc2)C1c1cc(OC)ccc1OC (stereo not given) | i | nt | i | 685 | i | i
CO[C@@H]1CN(C)C(=O)c2cc(NC(=O)Nc3ccccc3)ccc2OC[C@H](C)N(C(=O)CN(C)C)C[C@H]1C | i | i | nt | nt | i | nt
O=C(O)c1ccc(/C=N/NC(=O)c2cc(-c3ccc4c5c(cccc35)CC4)n[nH]2)cc1 | i | nt | i | + | i | i
O=C(Cc1ccc(Cl)cc1)NC(=S)Nc1ccccc1N1CCOCC1 | i | nt | i | 815 | i | i
COc1cc(C)ccc1OCCCOc1ccccc1Br | i | nt | i | + | i | i
CN(C)C(=O)[C@H]1[C@H](CO)[C@H]2Cn3c(ccc(-c4cccnc4)c3=O)[C@H]2N1Cc1ccccc1F | i | i | nt | nt | i | nt
O=C(NCCc1ccccc1)[C@H]1[C@H](CO)[C@H]2Cn3c(cccc3=O)[C@@H]1N2C(=O)C1CCCC1 | i | i | nt | nt | i | nt
O=C(C[C@@H]1C[C@@H]2c3cc(NC(=O)NC4CCCC4)ccc3O[C@@H]2[C@@H](CO)O1)NCc1ccc(-c2ccccc2)cc1 | i | i | nt | nt | i | nt
COc1cccc(-c2nn(-c3ccccc3)cc2/C=C(/NC(=O)c2ccccc2)C(=O)O)c1 | i | i | i | 915 | i | i
CCn1cc(C(=O)NCc2ccccn2)c(=O)c2cc(F)c(N3CCN(C)CC3)cc21 | i | nt | i | 388 | i | i
Cc1ccc(S(=O)(=O)N[C@@H]2CC[C@H](CC(=O)NC3CCCCC3)O[C@H]2CO)cc1 | i | i | nt | nt | i | nt
COc1ccc(C2CC(c3cccs3)=NN2C(=O)c2ccccc2)cc1OC (stereo not given) | i | i | i | 424 | i | i
C/C(CC1(O)C(=O)Nc2ccccc21)=N\O (stereo not given) | i | i | i | 519 | i | i
CC(C)(C)NC(=O)C(=O)NCc1ccccn1 | i | i | i | i | i | nt
CN1C(=O)c2cc(NC(=O)C3CCOCC3)ccc2OC[C@@H]2O[C@@H](CC(=O)NC3CCCC3)CC[C@H]21 | i | i | nt | nt | i | nt
COc1ccc2[nH]c(C(=O)N/N=C/c3ccccc3OC)cc2c1 | i | i | i | 503 | i | i
C[C@@H]1CN([C@H](C)CO)C(=O)c2cc(NS(=O)(=O)c3ccc(F)cc3)ccc2O[C@@H](C)CCCCO[C@H]1CN(C)Cc1ccc(Cl)c(Cl)c1 | i | i | nt | nt | i | nt
O=C(OCC(=O)N1CCN(Cc2ccccc2)CC1)c1ccc(Cl)cc1 | nt | nt | i | 450 | nt | i
Cc1nc(N2CCN(c3ccccn3)CC2)c2c(C)c(C(=O)N3CCN(c4ccccc4F)CC3)sc2n1 | i | i | i | 427 | i | i

Screening data deposited in PubChem BioAssay by several laboratories.
